From ChEMBL document CHEMBL4118105, “High-Affinity Peptidomimetic Inhibitors of the DCN1-UBC12 Protein-Protein Interaction” (J Med Chem, 2018) come the findings set out here.

≈ marks a conversion by molar mass, not a printed value. Calls of active or inactive are those of the source. The calls are words filed in the database; no cut-off is given here.

Series [1] addresses T1, DCN1-like protein 1 (Homo sapiens, UniProt Q96GG9). The series is described as follows: Inhibition of DCN1-mediated CUL3 neddylation in human SK-MES-1 cells at 10 uM after 16 hrs by Western blot analysis. The series is classed as cell-based. Background: In western blotting, separated proteins are transferred to a membrane and probed.
Target sequence in this assay (Q96GG9 whole entry, looked up): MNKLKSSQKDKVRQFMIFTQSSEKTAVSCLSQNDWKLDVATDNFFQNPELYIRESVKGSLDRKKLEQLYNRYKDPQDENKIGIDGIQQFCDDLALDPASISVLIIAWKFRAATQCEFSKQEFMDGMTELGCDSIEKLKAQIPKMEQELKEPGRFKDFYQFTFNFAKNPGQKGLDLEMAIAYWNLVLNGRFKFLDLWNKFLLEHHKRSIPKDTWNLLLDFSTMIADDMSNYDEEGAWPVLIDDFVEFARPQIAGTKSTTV
In series [2] the target is T1, DCN1-like protein 1. The experiment in a line: Inhibition of DCN1-mediated CUL5 neddylation in human H2170 cells at 10 uM after 16 hrs by Western blot analysis. The series is classed as cell-based. In short, it runs like this:
(§1)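 H2170 cells exposed to compound for 16 h, then lysed in Triton X-100 or RIPA buffer with phosphatase inhibitors. Neddylated and unneddylated cullins, NRF2 and CDT1 read by Western blot on whole-cell lysate, with GAPDH as loading control.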
Target sequence in this assay (Q96GG9 whole entry, looked up): as above

For series [3], the target named is T1, DCN1-like protein 1. The series is described as follows: Inhibition of DCN1-mediated CUL1 neddylation in human SK-MES-1 cells at 10 uM after 16 hrs by Western blot analysis. The series is classed as cell-based.
Target sequence in this assay (Q96GG9 whole entry, looked up): as above
Series [4] deals with T1, DCN1-like protein 1. The series is described as follows: Inhibition of DCN1-mediated CUL1 neddylation in human H2170 cells at 10 uM after 16 hrs by Western blot analysis. The series is classed as cell-based. Put shortly: as §1
Target sequence in this assay (Q96GG9 whole entry, looked up): as above
For series [5], the target named is T1, DCN1-like protein 1. The series is described as follows: Inhibition of DCN1 interaction with UBC12 protein in human H2170 cell lysate at 20 uM after 3 hrs by immunoprecipitation assay. In short, it runs like this: (§2)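 Endogenous DCN1 pulled down from precleared lysates of treated cells with DCN1 antibody for 3 h, then protein A&G beads at 4 °C overnight with rotation. Beads washed three times in lysis buffer, complexes resolved by SDS−PAGE and immunoblotted.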
Target sequence in this assay (Q96GG9 whole entry, looked up): as above

Series [6] deals with T1, DCN1-like protein 1. The experiment in a line: Inhibition of DCN1-mediated CUL4A neddylation in human H2170 cells at 10 uM after 16 hrs by Western blot analysis. The series is classed as cell-based. In short, it runs like this: as §1
Target sequence in this assay (Q96GG9 whole entry, looked up): as above
Series [7] concerns the target T1, DCN1-like protein 1. The experiment in a line: Inhibition of DCN1-mediated CUL5 neddylation in human SK-MES-1 cells at 10 uM after 16 hrs by Western blot analysis. The series is classed as cell-based.
The target in series [8] is T1, DCN1-like protein 1. The experiment in a line: Stabilization of DCN1 in human H2170 cells at 10 uM incubated for 1 hr by cellular thermal shift assay. The series is classed as cell-based. In short, it runs like this:
(§3)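 H2170 cells (5 × 10^5 per sample) given compound or DMSO for 1 h, washed three times in PBS, resuspended in PBS with protease inhibitor, and heated at 53 °C for 3 min. Three liquid-nitrogen freeze/thaw-on-ice cycles followed. DCN1 in the supernatant read by Western blot, with GAPDH as loading control.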

Series [9] concerns the target T1, DCN1-like protein 1. The series is described as follows: Inhibition of DCN1-mediated CUL4B neddylation in human SK-MES-1 cells at 10 uM after 16 hrs by Western blot analysis. The format is cell-based.
The target in series [10] is T1, DCN1-like protein 1. The experiment in a line: Inhibition of DCN1-mediated CUL2 neddylation in human SK-MES-1 cells at 10 uM after 16 hrs by Western blot analysis. The format is cell-based.
In series [11] the target is T1, DCN1-like protein 1. The series is described as follows: Inhibition of DCN1-mediated CUL3 neddylation in human H2170 cells assessed as increase in NRF2 level at 10 uM after 16 hrs by Western blot analysis. The format is cell-based. In short, it runs like this: as §1
The target of series [12] is T1, DCN1-like protein 1. The series is described as follows: Inhibition of DCN1-mediated CUL2 neddylation in human H2170 cells at 10 uM after 16 hrs by Western blot analysis. The series is classed as cell-based. Put shortly:
as §1

The target of series [13] is T1, DCN1-like protein 1. The experiment in a line: Binding affinity to biotin labeled recombinant N-terminal His6-tagged human DCN1 (58 to 259 residues) expressed in Escherichia coli Rosetta2 cells by biolayer interferometry analysis. In short, it runs like this:
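Recombinant human DCN1 (58–259) was biotinylated at a 1:1 molar ratio in PBS for 2 h at 4 °C, dialyzed, then loaded on super streptavidin sensors from a 10 μg/mL solution. Blocked streptavidin sensors served as reference.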
For orientation: In BLI a coated tip is dipped into the sample, and binding shifts an interference pattern.
Target sequence in this assay (Q96GG9 whole entry): as the sequence (Q96GG9 whole entry, looked up) above

The target of series [14] is T1, DCN1-like protein 1. The experiment in a line: Inhibition of DCN1-mediated CUL3 neddylation in human H2170 cells at 10 uM after 16 hrs by Western blot analysis. The format is cell-based. Put shortly: as §1
For series [15], the target named is T1, DCN1-like protein 1. The series is described as follows: Inhibition of DCN1-mediated CUL4B neddylation in human H2170 cells at 10 uM after 16 hrs by Western blot analysis. The series is classed as cell-based. In short, it runs like this:
as §1

Series [16] deals with T1, DCN1-like protein 1. The experiment in a line: Binding affinity to biotin labeled recombinant N-terminal His6-tagged human DCN1 (58 to 259 residues) expressed in Escherichia coli Rosetta2 cells assessed as association rate constant by biolayer interferometry analysis. In short, it runs like this:
(§4)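 Biotinylated DCN1 (1:1 molar biotin reagent, 4 °C 2 h, dialysed) loaded on super streptavidin sensors from 10 μg/mL to 11−12 nm response; blocked streptavidin sensors as reference. Run at 30 °C, 1000 rpm, in PBS with 0.1% BSA, 0.01% Tween-20, 2% DMSO; 10 min baseline wash. kon/koff from 1:1 binding model fits; two independent experiments.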

The target in series [17] is T1, DCN1-like protein 1. The experiment in a line: Inhibition of DCN1-mediated CUL4A neddylation in human SK-MES-1 cells at 10 uM after 16 hrs by Western blot analysis. The format is cell-based.
Series [18] has as its target T1, DCN1-like protein 1. The experiment in a line: Binding affinity to biotin labeled recombinant N-terminal His6-tagged human DCN1 (58 to 259 residues) expressed in Escherichia coli Rosetta2 cells assessed as dissociation rate constant by biolayer interferometry analysis. Put shortly:
as §4

The target of series [19] is T1, DCN1-like protein 1. The series is described as follows: Inhibition of DCN1-mediated CUL4A neddylation in human H2170 cells at 0.1 to 10 uM after 16 hrs by Western blot analysis. The series is classed as cell-based. Put shortly:
as §1

Series [20] addresses T1, DCN1-like protein 1. The experiment in a line: Inhibition of DCN1-mediated CUL4A neddylation in human H2170 cells assessed as increase in CDT1 level at 0.1 to 10 uM after 16 hrs by Western blot analysis. The series is classed as cell-based. Put shortly: as §1
Series [21] has as its target T1, DCN1-like protein 1. The experiment in a line: Stabilization of DCN1 in human H2170 cells incubated for 1 hr by cellular thermal shift assay. The series is classed as cell-based. In short, it runs like this: as §3
Series [22] deals with T1, DCN1-like protein 1. The series is described as follows: Inhibition of DCN1 interaction with UBC12 protein in human H2170 cell lysate after 24 hrs by immunoprecipitation assay. Put shortly: as §2
For series [23], the system named is NCI-H2170. The experiment in a line: Effect on UBC12 levels in human NCI-H2170 cells at 5 to 10 uM after 24 hrs by Western blot analysis. The format is functional, cell-based.
In series [24] the target is T1, DCN1-like protein 1. The series is described as follows: Inhibition of DCN1-mediated CUL3 neddylation in human SK-MES-1 cells up to 10 uM after 16 hrs by Western blot analysis. The format is cell-based.
The target of series [25] is T1, DCN1-like protein 1. The experiment in a line: Inhibition of DCN1-mediated CUL3 neddylation in human H2170 cells assessed as increase in NRF2 level at 0.1 to 10 uM after 16 hrs by Western blot analysis. The series is classed as cell-based. Put shortly: as §1
A short description of series [26]: Equilibrium aqueous solubility of the compound in phosphate buffer of pH 7.4 after 24 hrs by shake-flask method. The format is physicochemical. Put shortly:
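Excess solid was suspended in phosphate buffer pH 7.4, sonicated 30 min, then shaken 24 h at room temperature. Suspensions were centrifuged at 15 000 rpm for 15 min and filtered through 0.45 μm membranes. The saturated concentration was read by UV at each compound's absorption maximum, found by spectrum scan.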

The target in series [27] is T1, DCN1-like protein 1. The series is described as follows: Inhibition of DCN1-mediated CUL4B neddylation in human H2170 cells at 0.1 to 10 uM after 16 hrs by Western blot analysis. The format is cell-based. Put shortly: as §1
Series [28] deals with NCI-H2170. The series is described as follows: Effect on DCN1 levels in human NCI-H2170 cells at 5 to 10 uM after 24 hrs by Western blot analysis. The format is functional, cell-based.
The target in series [29] is T1, DCN1-like protein 1. The experiment in a line: Inhibition of DCN1-mediated CUL5 neddylation in human H2170 cells at 0.1 to 10 uM after 16 hrs by Western blot analysis. The series is classed as cell-based. In short, it runs like this:
as §1

Series [30] addresses T1, DCN1-like protein 1. The series is described as follows: Inhibition of DCN1-mediated CUL3 neddylation in human H2170 cells after 16 hrs by Western blot analysis. The format is cell-based. In short, it runs like this: as §1
In series [31] the target is T1, DCN1-like protein 1. The experiment in a line: Inhibition of DCN1-mediated CUL2 neddylation in human H2170 cells at 0.1 to 10 uM after 16 hrs by Western blot analysis. The format is cell-based. Put shortly:
as §1

On to `CCC(=O)N[C@@H](Cc1nc2ccc(Cl)cc2s1)C(=O)N[C@H](C(=O)N[C@@H](CCCCN)C(=O)N[C@@H]1CCOc2ccccc21)C1CCNCC1`, for which the inhibition entry on DCN1-like protein 1 [1], at DCN1-like protein 1 [2], on DCN1-like protein 1 [3], at DCN1-like protein 1 [4], at DCN1-like protein 1 [5] and at DCN1-like protein 1 [6] was “inactive” throughout. The inhibition result at DCN1-like protein 1 [7], at DCN1-like protein 1 [9], on DCN1-like protein 1 [10], at DCN1-like protein 1 [11], on DCN1-like protein 1 [12] and on DCN1-like protein 1 [14] was “inactive” throughout. The inhibition entry on DCN1-like protein 1 [15] and at DCN1-like protein 1 [17] was “inactive” each time. Further, the result on DCN1-like protein 1 [8] was inactive. Also, the Kd on DCN1-like protein 1 [13] came out at 1470 nM. The K came out at 2.4 ×10³ /M/s on DCN1-like protein 1 [16] and 2.6 ×10⁻³ /s at DCN1-like protein 1 [18].
Consider `CCC(=O)N[C@@H](Cc1nc2ccc(Cl)cc2s1)C(=O)N[C@H](C(=O)N[C@@H](CCCCN)C(=O)N[C@@H]1CCOc2ccccc21)C1CCOCC1`, for which the inhibition result at DCN1-like protein 1 [19], on DCN1-like protein 1 [20], on DCN1-like protein 1 [27], on DCN1-like protein 1 [29] and on DCN1-like protein 1 [31] was “inactive” throughout. Also, the inhibition entry at DCN1-like protein 1 [4], at DCN1-like protein 1 [24] and at DCN1-like protein 1 [25] was “Active” each time. Moreover, the Activity result on DCN1-like protein 1 [21] is “Dose-dependent effect”. In addition, the inhibition entry on DCN1-like protein 1 [22] and at DCN1-like protein 1 [30] was “Dose-dependent effect” in each case. Besides, the outcome with NCI-H2170 [23] and in the series with NCI-H2170 [28] was inactive. Moreover, the Kd on DCN1-like protein 1 [13] stood at 6.7 nM. The solubility (thermodynamic) at 24 h in series [26] was 54 µM (≈ 38.5 µg/mL). Moreover, the values for the K on DCN1-like protein 1 [16] and at DCN1-like protein 1 [18] were 2.9 ×10⁵ /M/s and 2 ×10⁻³ /s, respectively.

The term Kd denotes the concentration at which binding is half-saturated. Broadly, the thermodynamic solubility is solubility found after equilibrating the solid with the medium.
